Measurements taken from ChEMBL document CHEMBL5674882, “Benzolactam-related compounds promote apoptosis of HIV-infected human cells via protein kinase C-induced HIV latency reversal” (J Biol Chem, 2019).
Calls of active or inactive are those of the source. No cut-off for these calls is given here.

Experiments:
[1] = Toxicity in human U-937 cells assessed as reduction in cell viability after 48 hrs by WST8 assay; format: cell-based
Method in brief: (§1)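 Parental, uninfected lines (A3.01 for ACH-2, U937 for U1) at 5 × 10^5 cells/ml cultured with or without drug. Viable cells read at 48 h (day 2) and expressed as % of untreated control. CC50 taken as the concentration lowering viability by 50%.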

ACH-2 cell line [2] = assay: Induction of apoptosis in human ACH-2 cells assessed as cleaved-PARP level at 1 uM incubated for 24 hrs by flow cytometry (reference value: 1.64%); format: functional
Method in brief: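 Cells fixed, permeabilized, stained on ice with anti-cleaved PARP (Asp-214) mAb; % cleaved-PARP cells by flow cytometry. Means ± S.D. of three independent experiments.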

U1 [3] = assay: Induction of apoptosis in human U1 cells at 1 uM after 48 hrs by PI/annexin-V staining based flow cytometry; format: functional
[4] = Toxicity in human A3.01 cells assessed as reduction in cell viability after 48 hrs by WST8 assay; format: cell-based; method in brief: as §1
U1 [5] = assay: Induction of apoptosis in human U1 cells assessed as caspase-3 activation at 1 uM incubated for 24 hrs by flow cytometry; format: functional
Method in brief: (§2)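 Cells fixed in 1% paraformaldehyde, permeabilized, stained 30 min on ice with anti-active caspase-3 mAb, and analysed by flow cytometry. Three independent experiments.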

J-Lat 6.3 (Homo sapiens) = assay: Induction of apoptosis in human J-Lat 6.3 cells at 1 uM incubated for 48 hrs after pre-incubated for 2 hrs with 20 uM caspase inhibitor Q-VD-Oph by propidium iodide/annexin-V staining based flow cytometry
Protein kinase C (PKC) [6] = assay: Activation of PKC in human ACH-2 cells infected with latent HIV-1 assessed as reversal of HIV-1 latency by measuring increase in p24 antigen level incubated for 48 hrs by chemiluminescent enzyme immunoassay; format: cell-based; details: ach-2 cell line
ACH-2 cell line [7] = assay: Induction of apoptosis in human ACH-2 cells at 1 uM after 48 hrs by PI/annexin-V staining based flow cytometry; format: functional
[8] = molecular target: T1, Protein kinase C (PKC) (Homo sapiens) (UniProt O94806+P41743+P17252+P05129+Q05655+P05771+Q05513+Q02156+P24723+Q15139+Q04759); assay: Activation of PKC in human J-Lat 6.3 cells infected with latent HIV-1 assessed as reversal of HIV-1 latency by measuring increase of GFP-positive cells at 10 uM in presence of pan-PKC inhibitor Go-6983 incubated for 24 hrs by flow cytometry; format: cell-based
Method in brief: (§3)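 J-Lat 6.3 cells pretreated 3 h with a PKC inhibitor: Gö 6983 1 µM, Gö 6976 1 µM, GF 109203X 1 µM, PKCθ/δ inhibitor 10 µM, or Rottlerin 1 µM. Then exposed to 10 µM compound for 24 h; GFP-positive cells counted by flow cytometry. Mean ± S.D.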

[9] = molecular target: T1, Protein kinase C (PKC) (Homo sapiens); assay: Activation of PKC in human ACH-2 cells infected with latent HIV-1 assessed as reversal of HIV-1 latency by measuring increase in p24 antigen level at 1 to 10000 nM incubated for 48 hrs by chemiluminescent enzyme immunoassay; format: cell-based; details: ACH-2 cell line, dose 1-10000 nM
Method in brief: (§4)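 ACH-2 or U1 cells (5 × 10^5 cells/ml) incubated 48 h with graded drug concentrations. Supernatant p24 antigen measured by automated chemiluminescent immunoassay. EC50 calculated taking the maximum response with excess PMA as 100%. Means ± S.D. of three independent experiments.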

ACH-2 cell line [10] = assay: Induction of apoptosis in human ACH-2 cells assessed as caspase-3 activation at 1 uM incubated for 24 hrs by flow cytometry; format: functional; method in brief: as §2
U1 [11] = assay: Induction of apoptosis in human U1 cells assessed as caspase-3 activation at 1 uM incubated for 24 hrs by flow cytometry (reference value: 1.86%); format: functional; method in brief: as §2
J-Lat 6.3 [12] = assay: Induction of apoptosis in human J-Lat 6.3 cells at 1 uM incubated for 48 hrs by propidium iodide/annexin-V staining based flow cytometry (reference value: 3.16%); format: functional
U-937 = assay: Induction of apoptosis in human U-937 cells assessed as caspase-3 activation at 1 uM incubated for 24 hrs by flow cytometry; format: functional; method in brief: as §2
[13] = Toxicity in human PBMC assessed as reduction in cell viability after 5 days by WST8 assay; format: cell-based; details: time 5 day
Method in brief: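 PBMC from a healthy donor exposed to drug, with viability determined at day 5. CC50 is the concentration reducing viability by 50%.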

[14] = molecular target: T1, Protein kinase C (PKC) (Homo sapiens); assay: Activation of PKC in human U1 cells infected with latent HIV-1 assessed as reversal of HIV-1 latency by measuring increase in p24 antigen level at 1 to 10000 nM incubated for 48 hrs by chemiluminescent enzyme immunoassay; format: cell-based; details: dose 1-10000 nM; method in brief: as §4
J-Lat 6.3 [15] = assay: Induction of apoptosis in human J-Lat 6.3 cells assessed as caspase-3 activation at 1 uM incubated for 24 hrs by flow cytometry (reference value: 2.43%); format: functional; method in brief: as §2
ACH-2 cell line [16] = assay: Induction of apoptosis in human ACH-2 cells at 1 uM incubated for 48 hrs after pre-incubated for 2 hrs with 20 uM caspase inhibitor Q-VD-Oph by propidium iodide/annexin-V staining based flow cytometry; format: functional, cell-based
Method in brief: (§5)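 ACH-2 or U1 cells pretreated 2 h with 20 µM pan-caspase inhibitor Q-VD-Oph, then exposed to 1 µM compound for 48 h. Annexin-V/PI staining by flow cytometry; apoptotic proportions compared with and without Q-VD-Oph. Mean ± S.D.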

ACH-2 cell line [17] = assay: Induction of apoptosis in human ACH-2 cells at 1 uM incubated for 48 hrs by propidium iodide/annexin-V staining based flow cytometry (reference value: 3.16%); format: functional
[18] = molecular target: T1, Protein kinase C (PKC) (Homo sapiens); assay: Activation of PKC in human J-Lat 6.3 cells infected with latent HIV-1 assessed as reversal of HIV-1 latency by measuring increase of GFP-positive cells at 10 uM in presence of PKC alpha/beta/gamma inhibitor GF109203X incubated for 24 hrs by flow cytometry; format: cell-based; method in brief: as §3
J-Lat 6.3 [19] = assay: Induction of apoptosis in human J-Lat 6.3 cells assessed as caspase-3 activation at 1 uM incubated for 24 hrs by flow cytometry; format: functional; method in brief: as §2
[20] = molecular target: T1, Protein kinase C (PKC) (Homo sapiens); assay: Activation of PKC in human J-Lat 6.3 cells infected with latent HIV-1 assessed as reversal of HIV-1 latency by measuring increase of GFP-positive cells at 10 uM in presence of PKC theta/delta/epsilon/eta inhibitor PKCtheta/delta inhibitor incubated for 24 hrs by flow cytometry; format: cell-based; method in brief: as §3
[21] = molecular target: T1, Protein kinase C (PKC) (Homo sapiens); assay: Activation of PKC in human J-Lat 6.3 cells infected with latent HIV-1 assessed as reversal of HIV-1 latency by measuring increase of GFP-positive cells at 10 uM in presence of PKC alpha/beta inhibitor Go-6976 incubated for 24 hrs by flow cytometry; format: cell-based; method in brief: as §3
U1 [22] = assay: Induction of apoptosis in human U1 cells at 1 uM incubated for 48 hrs by propidium iodide/annexin-V staining based flow cytometry (reference value: 3.16%); format: functional
U1 [23] = assay: Induction of apoptosis in human U1 cells at 1 uM incubated for 48 hrs after pre-incubated for 2 hrs with 20 uM caspase inhibitor Q-VD-Oph by propidium iodide/annexin-V staining based flow cytometry; format: functional, cell-based; method in brief: as §5
[24] = molecular target: T1, Protein kinase C (PKC) (Homo sapiens); assay: Activation of PKC in human J-Lat 6.3 cells infected with latent HIV-1 assessed as reversal of HIV-1 latency by measuring increase of GFP-positive cells at 10 uM in presence of PKC delta inhibitor Rottlerin incubated for 24 hrs by flow cytometry; format: cell-based; method in brief: as §3
Protein kinase C (PKC) [25] = assay: Activation of PKC in human U1 cells infected with latent HIV-1 assessed as reversal of HIV-1 latency by measuring increase in p24 antigen level incubated for 48 hrs by chemiluminescent enzyme immunoassay; format: cell-based
[26] = Induction of apoptosis in human CEM A3.01 cells assessed as caspase-3 activation at 1 uM incubated for 24 hrs by flow cytometry; format: functional; method in brief: as §2
Jurkat = assay: Induction of apoptosis in human Jurkat cells assessed as caspase-3 activation at 1 uM incubated for 24 hrs by flow cytometry; format: functional; method in brief: as §2
[27] = Toxicity in human CD4+ T-cells assessed as increase in ratio of CD69+ cells incubated for 24 hrs by flow cytometry; format: cell-based; details: cd4+ t cell
Method in brief: (§6)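 Primary CD4+ T-cells from healthy donors treated with drug for 24 h. Cells stained with anti-CD25 and anti-CD69 antibodies (plus CD3, CD4, HLA-DR) for 30 min on ice, then marker-positive proportions quantified by flow cytometry.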

[28] = Toxicity in human CD4+ T-cells assessed as increase in ratio of CD25+ cells incubated for 24 hrs by flow cytometry; format: cell-based; details: cd4+ t cell; method in brief: as §6

| Compound | CC50 at 48 h [1] | Activity (ACH-2 cell line [2]) | Activity (U1 [3]) | CC50 at 48 h [4] | Activity (U1 [5]) | Activity (J-Lat 6.3 (Homo sapiens)) | EC50 (Protein kinase C (PKC) [6]) | Activity (ACH-2 cell line [7]) | Activity ([9]; filed as activator) | Activity (ACH-2 cell line [10]) | Activity (U1 [11]) | Activity (J-Lat 6.3 [12]) | Activity (U-937) | CC50 at 120 h [13] | Activity ([14]; filed as activator) | Activity (J-Lat 6.3 [15]) | Activity (ACH-2 cell line [16]) | Activity (ACH-2 cell line [17]) | Activity (J-Lat 6.3 [19]) | EC50 (Protein kinase C (PKC) [25]) | also measured |
| --- | --- | --- | --- | --- | --- | --- | --- | --- | --- | --- | --- | --- | --- | --- | --- | --- | --- | --- | --- | --- | --- |
| CC(C)[C@H]1C(=O)N[C@H](CO)Cc2c[nH]c3cccc(c23)N1C [INDOLACTUM] | > 100 µM | 24.2% | 18% | > 100 µM | 30.5% | inactive | 0.047 µM | 47.1% | Active | 24.2% | 7.82% | 15.7% | 0.584% | > 100 µM | Active | 22.2% | inactive | 45.1% | 14.1% | 0.36 µM | Activity [8]: inactive; Activity [18]: inactive; Activity [20]: inactive; Activity [21]: inactive; Activity (U1 [22]): 17.7%; Activity (U1 [23]): inactive; Activity [24]: inactive; Activity [26]: 2.69%; Activity (Jurkat): 1.72% |
| CC(=O)O[C@@]12C[C@@H](C)[C@@]3(O)[C@@H](C=C(CO)C[C@]4(O)C(=O)C(C)=C[C@@H]34)[C@@H]1C2(C)C [PROSTRATIN] | > 100 µM | 15.2% | 14.1% | > 100 µM | 29.9% | inactive |  | 37.7% |  | 14% | 7.83% | 13.7% | 0.307% | > 100 µM |  | 15.6% | inactive | 34.7% | 8.66% |  | Activity [27]: Non-Toxic; Activity [28]: Non-Toxic; Activity (U1 [22]): 12.7%; Activity (U1 [23]): inactive; Activity [26]: 1.06%; Activity (Jurkat): 1.47% |
| CC(C)[C@@H]1C(=O)N[C@H](CO)Cc2cc3c(cc2N1C)C(C)(C)CCC3(C)C |  |  |  |  |  |  |  |  |  |  |  |  |  |  |  |  |  |  |  |  | Activity [9]: inactive; Activity [14]: inactive |
| CCCCCCCCCCc1ccc2c(c1)N(C)[C@@H](C(C)C)C(=O)N[C@H](CO)CC2 |  |  |  |  |  |  |  |  |  |  |  |  |  |  |  |  |  |  |  |  | Activity [9]: inactive; Activity [14]: inactive |
| CCCCCCCCCCc1ccc2c(c1)N(C)[C@H](C(C)C)C(=O)N[C@H](CO)CC2 | > 100 µM |  |  | > 100 µM |  |  | 1.54 µM |  | Active |  |  |  |  | > 100 µM | Active |  |  |  |  | 4 µM |  |
| CCCCCCCCCCc1ccc2c(c1)N(C)[C@H](C(C)C)C(=O)N[C@H](CO)C2 | 39.2 µM | 10% | 6.1% | 17.8 µM | 8.42% | inactive | 0.43 µM | 20.4% | Active | 11.5% | 4.66% | 7.95% | 0.127% | 18.9 µM | Active | 4.35% | inactive | 18.2% | 2.25% | 2.33 µM | Activity [8]: inactive; Activity [18]: inactive; Activity [20]: inactive; Activity [21]: inactive; Activity (U1 [22]): 5.9%; Activity (U1 [23]): inactive; Activity [24]: inactive; Activity [26]: 1.26%; Activity (Jurkat): 0.587% |
| CC(C)[C@H]1C(=O)N[C@H](CO)Cc2cc3c(cc2N1C)C(C)(C)CCC3(C)C | 22.9 µM |  |  | 19.5 µM |  |  | 2.91 µM |  | Active |  |  |  |  | 65.8 µM | Active |  |  |  |  | 9.89 µM |  |
